How the values were obtained:
[1] = target: Centromere-associated protein E (Homo sapiens, UniProt Q02224); assay: Inhibition of microtubule-stimulated ATPase activity of C-terminal 6-his-tagged CENP-E (2 to 340 residues)(unknown origin) expressed in Escherichia coli BL21(DE3) in presence of ATP
In short: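 Steady-state ATPase of CENP-E motor domain, residues 2–340 with C-terminal 6-His tag, expressed in E. coli BL21(DE3). Run at 1 nM enzyme, 500 μM ATP and 5 μM paclitaxel-stabilized microtubules in PEM25 (25 mM PIPES-K pH 6.8, 2 mM MgCl2, 1 mM EGTA) plus 10 μM paclitaxel. IC50 taken from concentration-response curves.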

A204 = assay: Anticancer activity against human A204 cells assessed as cell growth inhibition measured after 72 hrs by DAPI staining based analysis; type: functional
In short: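 Cells were seeded and, after 24 h, DNA content was read as T0. Cells were then exposed to varying drug concentrations for a further 72 h (T72). Fixed cells were DAPI-stained and DNA content measured by automated imaging. T72 values were normalized to T0. GI50 is the concentration giving 50% growth inhibition between T0 and Ymax, obtained by curve fitting.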

[2] = Anticancer activity against human BM-1604 cells assessed as cell growth inhibition measured after 72 hrs by DAPI staining based analysis; type: functional
In short: (§1)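 Cells were seeded, and DNA content at 24 h after seeding (T0) was read by imaging of fixed, DAPI-stained cells. Cells were then exposed to a range of drug concentrations for a further 72 h (T72) and DNA content was read again. T72 values were normalized to T0, and GI50 was taken from curve fits as the concentration giving 50% growth inhibition relative to T0 and Ymax.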

C-33-A = assay: Anticancer activity against human C-33-A cells assessed as cell growth inhibition measured after 72 hrs by DAPI staining based analysis; type: functional; in short: as §1
CCF-STTG1 = assay: Anticancer activity against human CCF-STTG1 cells assessed as cell growth inhibition measured after 72 hrs by DAPI staining based analysis; type: functional; in short: as §1
CESS = assay: Anticancer activity against human CESS cells assessed as cell growth inhibition measured after 72 hrs by DAPI staining based analysis; type: functional; in short: as §1
DoTc2-4510 = assay: Anticancer activity against human DoTc2-4510 cells assessed as cell growth inhibition measured after 72 hrs by DAPI staining based analysis; type: functional
In short: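 Cells seeded, DAPI-stained DNA content of fixed cells read by imaging 24 h after seeding (T0), and again after a further 72 h exposure to a range of drug concentrations (T72). T72 values were normalized to T0. Curve fits gave the concentration producing 50% growth inhibition relative to T0 and Ymax (GI50).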

Hep 3B2 = assay: Anticancer activity against human Hep3B cells assessed as cell growth inhibition measured after 72 hrs by DAPI staining based analysis; type: functional
HPAF-II = assay: Anticancer activity against human HPAF-II cells assessed as cell growth inhibition measured after 72 hrs by DAPI staining based analysis; type: functional
[3] = Anticancer activity against human KHOS-240S cells assessed as cell growth inhibition measured after 72 hrs by DAPI staining based analysis; type: functional
LNCaP = assay: Anticancer activity against human LNCaP cells assessed as cell growth inhibition measured after 72 hrs by DAPI staining based analysis; type: functional
MOLT-16 [4] = assay: Anticancer activity against human MOLT-16 cells assessed as cell growth inhibition measured after 72 hrs by DAPI staining based analysis; type: functional
NCI-H460 = assay: Anticancer activity against human NCI-H460 cells assessed as cell growth inhibition measured after 72 hrs by DAPI staining based analysis; type: functional
SK-OV-3 = assay: Anticancer activity against human SK-OV-3 cells assessed as cell growth inhibition measured after 72 hrs by DAPI staining based analysis; type: functional
SNU-475 = assay: Anticancer activity against human SNU-475 cells assessed as cell growth inhibition measured after 72 hrs by DAPI staining based analysis; type: functional
[5] = Anticancer activity against human SW579 cells assessed as cell growth inhibition measured after 72 hrs by DAPI staining based analysis; type: functional
SW-620 = assay: Anticancer activity against human SW620 cells assessed as cell growth inhibition measured after 72 hrs by DAPI staining based analysis; type: functional
SW 962 [6] = assay: Anticancer activity against human SW 962 cells assessed as cell growth inhibition measured after 72 hrs by DAPI staining based analysis; type: functional
T-24 = assay: Anticancer activity against human T24 cells assessed as cell growth inhibition measured after 72 hrs by DAPI staining based analysis; type: functional
[7] = Anticancer activity against human TE 381.T cells assessed as cell growth inhibition measured after 72 hrs by DAPI staining based analysis; type: functional
5637 = assay: Anticancer activity against human 5637 cells assessed as cell doubling measured for 72 hrs by DAPI staining based analysis; type: functional
CWR22R = assay: Anticancer activity against human 22Rv1 cells assessed as cell doubling measured for 72 hrs by DAPI staining based analysis; type: functional
639-V = assay: Anticancer activity against human 639-V cells assessed as cell doubling measured for 72 hrs by DAPI staining based analysis; type: functional
[8] = Anticancer activity against human A7 cells assessed as cell doubling measured for 72 hrs by DAPI staining based analysis; type: functional
AGS = assay: Anticancer activity against human AGS cells assessed as cell doubling measured for 72 hrs by DAPI staining based analysis; type: functional
[9] = Anticancer activity against human BM-1604 cells assessed as cell doubling measured for 72 hrs by DAPI staining based analysis; type: functional
BT-474 = assay: Anticancer activity against human BT-474 cells assessed as cell doubling measured for 72 hrs by DAPI staining based analysis; type: functional
BV-173 = assay: Anticancer activity against human BV-173 cells assessed as cell doubling measured for 72 hrs by DAPI staining based analysis; type: functional
Malme-3M = assay: Anticancer activity against human Malme-3M cells assessed as cell doubling measured for 72 hrs by DAPI staining based analysis; type: functional
MOLT-16 [10] = assay: Anticancer activity against human MOLT-16 cells assessed as cell doubling measured for 72 hrs by DAPI staining based analysis; type: functional
NCI/ADR-RES = assay: Anticancer activity against human NCI/ADR-RES cells assessed as cell doubling measured for 72 hrs by DAPI staining based analysis; type: functional
[11] = Anticancer activity against human RDES cells assessed as cell doubling measured for 72 hrs by DAPI staining based analysis; type: functional, RD-ES
[12] = Anticancer activity against human SCC-13 cells assessed as cell doubling measured for 72 hrs by DAPI staining based analysis; type: functional
SF-268 = assay: Anticancer activity against human SF-268 cells assessed as cell doubling measured for 72 hrs by DAPI staining based analysis; type: functional
SK-LMS-1 = assay: Anticancer activity against human SK-LMS-1 cells assessed as cell doubling measured for 72 hrs by DAPI staining based analysis; type: functional
SW 962 [13] = assay: Anticancer activity against human SW 962 cells assessed as cell doubling measured for 72 hrs by DAPI staining based analysis; type: functional
HT-29 = assay: Antitumor activity against human HT-29 cells in xenograft model assessed as difference between median time to endpoint time of treated versus control group at 62.5 mg/kg; type: functional
[14] = Antitumor activity against human MV-522 cells in xenograft model assessed as tumor growth delay at 62.5 mg/kg relative to control; type: functional

Sequence of Centromere-associated protein E (Q02224 whole entry, the tested form may be a part): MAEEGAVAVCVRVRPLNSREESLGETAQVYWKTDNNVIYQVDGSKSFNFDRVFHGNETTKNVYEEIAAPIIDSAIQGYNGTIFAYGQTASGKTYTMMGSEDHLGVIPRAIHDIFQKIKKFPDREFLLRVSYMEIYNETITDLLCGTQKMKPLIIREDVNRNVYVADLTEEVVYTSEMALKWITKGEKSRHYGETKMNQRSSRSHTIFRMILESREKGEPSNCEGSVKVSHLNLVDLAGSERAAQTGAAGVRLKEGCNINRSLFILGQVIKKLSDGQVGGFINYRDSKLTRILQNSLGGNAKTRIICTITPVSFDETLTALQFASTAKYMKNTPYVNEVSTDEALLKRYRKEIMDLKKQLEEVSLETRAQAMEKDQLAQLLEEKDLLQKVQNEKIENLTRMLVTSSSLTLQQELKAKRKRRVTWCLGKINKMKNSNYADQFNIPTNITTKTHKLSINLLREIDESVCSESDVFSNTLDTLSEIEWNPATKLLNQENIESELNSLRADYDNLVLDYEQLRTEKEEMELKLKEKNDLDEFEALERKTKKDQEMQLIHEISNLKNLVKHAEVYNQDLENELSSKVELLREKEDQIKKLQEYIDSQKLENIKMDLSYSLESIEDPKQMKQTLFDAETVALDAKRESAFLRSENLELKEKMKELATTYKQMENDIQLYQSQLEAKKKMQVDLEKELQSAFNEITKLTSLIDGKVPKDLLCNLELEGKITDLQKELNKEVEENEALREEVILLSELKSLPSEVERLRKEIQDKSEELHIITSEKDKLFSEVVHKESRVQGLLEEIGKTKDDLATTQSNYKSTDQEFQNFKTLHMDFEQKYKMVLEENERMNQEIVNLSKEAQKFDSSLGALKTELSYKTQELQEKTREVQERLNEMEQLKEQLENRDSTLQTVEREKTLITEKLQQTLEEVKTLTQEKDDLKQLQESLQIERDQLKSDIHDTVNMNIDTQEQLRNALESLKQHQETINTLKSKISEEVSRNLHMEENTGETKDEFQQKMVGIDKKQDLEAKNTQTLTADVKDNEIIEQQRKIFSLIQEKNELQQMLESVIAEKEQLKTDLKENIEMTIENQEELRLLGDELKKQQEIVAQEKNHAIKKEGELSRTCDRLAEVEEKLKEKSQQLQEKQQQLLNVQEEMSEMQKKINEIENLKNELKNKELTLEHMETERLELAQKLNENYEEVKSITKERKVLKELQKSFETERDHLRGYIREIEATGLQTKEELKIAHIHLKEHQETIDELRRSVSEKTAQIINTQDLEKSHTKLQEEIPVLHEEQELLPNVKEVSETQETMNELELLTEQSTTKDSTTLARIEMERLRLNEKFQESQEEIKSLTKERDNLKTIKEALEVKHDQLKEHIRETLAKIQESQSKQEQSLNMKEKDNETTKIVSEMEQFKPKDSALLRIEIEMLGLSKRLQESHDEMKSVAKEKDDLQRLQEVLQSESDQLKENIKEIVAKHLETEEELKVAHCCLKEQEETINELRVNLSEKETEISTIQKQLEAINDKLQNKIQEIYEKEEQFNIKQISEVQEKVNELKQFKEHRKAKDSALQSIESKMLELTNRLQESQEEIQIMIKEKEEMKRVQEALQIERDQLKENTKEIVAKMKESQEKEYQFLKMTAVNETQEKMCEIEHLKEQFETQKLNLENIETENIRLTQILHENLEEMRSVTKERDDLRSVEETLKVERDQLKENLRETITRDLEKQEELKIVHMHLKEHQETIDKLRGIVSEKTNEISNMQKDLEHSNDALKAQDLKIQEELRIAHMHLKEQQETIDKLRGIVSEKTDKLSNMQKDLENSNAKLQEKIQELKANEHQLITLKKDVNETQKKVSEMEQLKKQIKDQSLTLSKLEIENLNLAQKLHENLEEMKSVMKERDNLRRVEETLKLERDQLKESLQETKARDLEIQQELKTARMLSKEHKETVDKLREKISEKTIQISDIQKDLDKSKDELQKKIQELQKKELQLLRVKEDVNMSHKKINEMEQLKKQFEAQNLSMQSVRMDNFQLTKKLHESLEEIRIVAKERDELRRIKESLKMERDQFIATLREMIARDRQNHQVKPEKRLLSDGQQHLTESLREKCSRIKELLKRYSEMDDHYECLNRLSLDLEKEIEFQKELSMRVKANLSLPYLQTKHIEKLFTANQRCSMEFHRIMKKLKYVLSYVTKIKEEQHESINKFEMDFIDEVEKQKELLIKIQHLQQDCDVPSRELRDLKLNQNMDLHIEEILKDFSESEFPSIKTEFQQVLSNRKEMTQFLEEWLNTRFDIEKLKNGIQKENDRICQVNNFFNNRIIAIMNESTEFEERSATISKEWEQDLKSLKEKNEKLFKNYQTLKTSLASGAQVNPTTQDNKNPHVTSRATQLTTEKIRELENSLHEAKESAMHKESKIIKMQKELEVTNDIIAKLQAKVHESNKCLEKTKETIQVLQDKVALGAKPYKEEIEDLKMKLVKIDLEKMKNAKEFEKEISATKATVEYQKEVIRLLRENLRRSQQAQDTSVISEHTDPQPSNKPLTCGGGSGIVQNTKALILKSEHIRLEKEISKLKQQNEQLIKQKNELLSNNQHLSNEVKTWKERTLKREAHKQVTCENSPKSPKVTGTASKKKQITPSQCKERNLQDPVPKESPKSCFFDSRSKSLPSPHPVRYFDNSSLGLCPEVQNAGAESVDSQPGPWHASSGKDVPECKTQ

Molecule `CC(C)Oc1ccc(C(=O)N[C@H](CNC(=O)CN(C)C)Cc2ccc(-c3cn4cccc([C@H](C)O)c4n3)cc2)cc1Cl` [GSK-923295A] has an IC50 [1] of 2.3 nM, a GI50 (A204) of 18 nM and a GI50 [2] of 40 nM. The GI50 (C-33-A) was 47 nM, the GI50 (CCF-STTG1) was 24 nM and the GI50 (CESS) was 19 nM. It also gave a GI50 (DoTc2-4510) of 33 nM, a GI50 (Hep 3B2) of 164 nM and a GI50 (HPAF-II) of 5030 nM. The GI50 [3] was 37 nM, the GI50 (LNCaP) was 76 nM and the GI50 (MOLT-16 [4]) was 47 nM. For the same molecule, the GI50 (NCI-H460) was 29 nM, the GI50 (SK-OV-3) was 26 nM and the GI50 (SNU-475) was 26 nM. For the same molecule, the GI50 [5] was 26 nM, the GI50 (SW-620) was 47 nM and the GI50 (SW 962 [6]) was 21 nM. It also gave a GI50 (T-24) of 45 nM, a GI50 [7] of 27 nM and an Activity 5637 of 1.43. It also gave an Activity (CWR22R) of 2.46, an Activity (639-V) of 3.86 and an Activity [8] of 2.17. It also gave an Activity (AGS) of 2.95, an Activity [9] of 2.38 and an Activity (BT-474) of 1.17. For the same molecule, the Activity (BV-173) was 2.16, the Activity (Malme-3M) was 1.18 and the Activity (MOLT-16 [10]) was 4.23. The Activity (NCI/ADR-RES) was 2.47, the Activity [11] was 1.32 and the Activity [12] was 3.39. For the same molecule, the Activity (SF-268) was 2.13, the Activity (SK-LMS-1) was 2.84 and the Activity (SW 962 [13]) was 2.46. It also gave a Time (HT-29) of 2.7 days and an Activity [14] of 50%.

Source: ChEMBL document CHEMBL5705890, “Antitumor activity of an allosteric inhibitor of centromere-associated protein-E” (Proc Natl Acad Sci U S A, 2010)
